Measured values reported in ChEMBL document CHEMBL4422659, “Discovery of novel 4-phenyl-2-(pyrrolidinyl)nicotinamide derivatives as potent Nav1.1 activators” (Bioorg Med Chem Lett, 2019).

What was measured:
[1] = target: Sodium channel protein type 1 subunit alpha (Homo sapiens) (UniProt P35498); assay: Activation of human Nav1.1 expressed in T-Rex-CHO cells assessed as change in decay time constant of channel currents at 10 uM at holding potential of -120 mV by automated patch-clamp electrophysiology assay relative to control; format: cell-based
In short: (§1)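 Human Nav1.1 stably expressed in CHO cells; inactivation current decay time constant (tau) measured on IonWorks automated patch platform; tau given as % of control; mean of N=5 unless noted, standard deviation reported.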

[2] = target: Sodium channel protein type 1 subunit alpha (Homo sapiens) (UniProt P35498); assay: Activation of human Nav1.1 expressed in T-Rex-CHO cells assessed as change in decay time constant of channel currents at 3 uM at holding potential of -120 mV by automated patch-clamp electrophysiology assay relative to control; format: cell-based; in short: as §1
[3] = Free drug level in mouse brain at 30 mg/kg, ip measured at 1 hr by LC-MS/MS analysis; format: ADME, organism-based; conditions: in vivo
In short: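 Free brain concentration derived from total brain level 1 h after 30 mg/kg i.p. in mice and the brain protein binding ratio.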

[4] = target: Sodium channel protein type 1 subunit alpha (Homo sapiens) (UniProt P35498); assay: Activation of human Nav1.1 expressed in T-Rex-CHO cells assessed as change in decay time constant of channel currents at 0.03 uM by Q-patch assay relative to control; format: cell-based
In short: (§2)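 Human Nav1.1 in CHO cells, Q-patch automated patch clamp; current decay time constant (tau) and top current ratio expressed as % of control; mean of N=4 unless noted, standard deviation reported.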

[5] = target: Sodium channel protein type 2 subunit alpha (Homo sapiens) (UniProt Q99250); assay: Activation of human Nav1.2 expressed in T-Rex-CHO cells assessed as change in decay time constant of channel currents at 1 uM at holding potential of -120 mV by automated patch-clamp electrophysiology assay relative to control; format: cell-based
Sodium channel protein type 2 subunit alpha (Homo sapiens), sequence (Q99250 whole entry, looked up): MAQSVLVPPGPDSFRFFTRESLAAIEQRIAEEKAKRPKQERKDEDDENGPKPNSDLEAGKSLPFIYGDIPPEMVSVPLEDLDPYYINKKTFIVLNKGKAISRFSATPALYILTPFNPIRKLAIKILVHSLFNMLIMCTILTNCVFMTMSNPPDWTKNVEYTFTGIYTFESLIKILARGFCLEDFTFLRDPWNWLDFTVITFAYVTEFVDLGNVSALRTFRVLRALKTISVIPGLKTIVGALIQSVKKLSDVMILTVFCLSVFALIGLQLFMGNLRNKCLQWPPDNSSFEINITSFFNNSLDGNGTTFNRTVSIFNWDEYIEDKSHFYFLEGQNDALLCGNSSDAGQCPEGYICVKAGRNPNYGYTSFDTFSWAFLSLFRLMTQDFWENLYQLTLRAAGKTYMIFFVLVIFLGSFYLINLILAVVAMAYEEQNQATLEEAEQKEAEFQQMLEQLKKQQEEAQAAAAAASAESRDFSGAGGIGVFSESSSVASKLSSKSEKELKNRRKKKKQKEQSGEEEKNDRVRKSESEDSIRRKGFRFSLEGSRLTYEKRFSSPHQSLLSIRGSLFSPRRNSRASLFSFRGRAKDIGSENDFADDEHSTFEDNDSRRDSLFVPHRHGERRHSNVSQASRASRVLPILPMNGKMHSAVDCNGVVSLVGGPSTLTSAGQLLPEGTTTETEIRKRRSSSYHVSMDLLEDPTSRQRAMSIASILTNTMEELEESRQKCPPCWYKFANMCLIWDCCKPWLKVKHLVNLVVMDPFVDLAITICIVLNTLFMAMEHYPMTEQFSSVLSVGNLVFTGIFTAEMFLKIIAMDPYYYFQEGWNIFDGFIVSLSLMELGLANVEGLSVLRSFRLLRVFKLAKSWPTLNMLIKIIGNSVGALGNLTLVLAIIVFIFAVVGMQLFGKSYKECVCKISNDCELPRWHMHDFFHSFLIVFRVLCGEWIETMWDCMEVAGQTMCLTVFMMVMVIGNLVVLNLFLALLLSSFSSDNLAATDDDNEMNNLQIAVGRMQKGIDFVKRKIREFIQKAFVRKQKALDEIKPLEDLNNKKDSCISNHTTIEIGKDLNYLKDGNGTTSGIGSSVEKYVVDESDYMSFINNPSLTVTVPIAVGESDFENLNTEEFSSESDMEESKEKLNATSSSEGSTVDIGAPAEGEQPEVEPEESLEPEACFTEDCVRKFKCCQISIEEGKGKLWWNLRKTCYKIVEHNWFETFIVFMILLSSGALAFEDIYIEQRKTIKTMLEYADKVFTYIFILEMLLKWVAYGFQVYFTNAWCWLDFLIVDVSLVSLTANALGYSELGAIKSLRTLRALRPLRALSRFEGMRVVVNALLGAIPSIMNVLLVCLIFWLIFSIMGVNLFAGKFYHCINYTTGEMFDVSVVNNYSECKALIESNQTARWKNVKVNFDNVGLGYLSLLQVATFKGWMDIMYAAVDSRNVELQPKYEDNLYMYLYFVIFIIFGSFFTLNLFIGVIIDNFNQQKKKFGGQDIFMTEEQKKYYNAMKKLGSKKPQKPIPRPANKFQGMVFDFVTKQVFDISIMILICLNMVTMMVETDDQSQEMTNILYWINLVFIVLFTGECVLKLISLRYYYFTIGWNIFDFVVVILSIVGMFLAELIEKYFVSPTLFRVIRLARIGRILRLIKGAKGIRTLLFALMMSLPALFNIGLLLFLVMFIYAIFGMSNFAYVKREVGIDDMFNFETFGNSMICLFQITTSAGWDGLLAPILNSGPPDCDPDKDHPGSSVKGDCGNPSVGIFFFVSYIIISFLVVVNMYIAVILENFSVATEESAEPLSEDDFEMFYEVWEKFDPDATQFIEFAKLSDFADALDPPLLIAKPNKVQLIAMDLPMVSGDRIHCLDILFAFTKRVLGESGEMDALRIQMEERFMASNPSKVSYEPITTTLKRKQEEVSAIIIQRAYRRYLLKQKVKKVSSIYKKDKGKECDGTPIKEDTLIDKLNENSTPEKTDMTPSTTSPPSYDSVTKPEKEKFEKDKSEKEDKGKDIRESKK

[6] = Drug uptake in mouse plasma at 30 mg/kg, ip measured at 1 hr by LC-MS/MS analysis; format: ADME, organism-based
In short: (§3)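 Mice dosed 30 mg/kg intraperitoneally; plasma and brain levels measured 1 h post-dose; brain/plasma ratio computed from total concentrations in brain and plasma.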

[7] = target: Sodium channel protein type 1 subunit alpha (Homo sapiens) (UniProt P35498); assay: Activation of human Nav1.1 expressed in T-Rex-CHO cells assessed as change in decay time constant of channel currents at 1 uM at holding potential of -120 mV by automated patch-clamp electrophysiology assay relative to control; format: cell-based; in short: as §1
[8] = target: Sodium channel protein type 1 subunit alpha (Homo sapiens) (UniProt P35498); assay: Activation of human Nav1.1 expressed in T-Rex-CHO cells assessed as change in decay time constant of channel currents at 1 uM by Q-patch assay relative to control; format: cell-based; in short: as §2
[9] = Ratio of drug level in brain to plasma in mouse at 30 mg/kg, ip measured at 1 hr by LC-MS/MS analysis; format: ADME, organism-based; conditions: brain and plasma; in short: as §3
[10] = target: Sodium channel protein type 8 subunit alpha (Homo sapiens) (UniProt Q9UQD0); assay: Activation of human Nav1.6 expressed in T-Rex-CHO cells assessed as change in peak current at 1 uM by Q-patch assay relative to control; format: cell-based
[11] = Drug uptake in mouse brain at 30 mg/kg, ip measured at 1 hr by LC-MS/MS analysis; format: ADME, organism-based; conditions: read-out: Drug uptake; in short: as §3
[12] = target: Sodium channel protein type 1 subunit alpha (Homo sapiens) (UniProt P35498); assay: Activation of human Nav1.1 expressed in T-Rex-CHO cells assessed as change in top peak current at 1 uM by Q-patch assay relative to control; format: cell-based; in short: as §2
[13] = target: Sodium channel protein type 1 subunit alpha (Homo sapiens) (UniProt P35498); assay: Activation of human Nav1.1 expressed in T-Rex-CHO cells assessed as change in decay time constant of channel currents at 0.3 uM at holding potential of -120 mV by automated patch-clamp electrophysiology assay relative to control; format: cell-based; in short: as §1
[14] = target: Sodium channel protein type 3 subunit alpha (Homo sapiens) (UniProt Q9NY46); assay: Activation of human Nav1.3 expressed in CHO cells assessed as change in peak current at 1 uM by Q-patch assay relative to control; format: cell-based
[15] = target: Sodium channel protein type 2 subunit alpha (Homo sapiens) (UniProt Q99250); assay: Activation of human Nav1.2 expressed in T-Rex-CHO cells assessed as change in peak current at 1 uM by Q-patch assay relative to control; format: cell-based
[16] = target: Sodium channel protein type 3 subunit alpha (Homo sapiens) (UniProt Q9NY46); assay: Activation of human Nav1.3 expressed in CHO cells assessed as change in decay time constant of channel currents at 1 uM at holding potential of -120 mV by automated patch-clamp electrophysiology assay relative to control; format: cell-based
[17] = system: human MDR1; assay: Efflux ratio of permeability across pig LLC-PK1 cells expressing human MDR1 at 1 uM after 1 hr by LC-MS/MS analysis; format: ADME, cell-based, Sus scrofa
In short: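 Efflux ratio measured in LLC-PK1 cells over-expressing human MDR1, substrate at 1 μM.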

[18] = Fraction unbound in mouse brain at 30 mg/kg, ip measured at 1 hr by LC-MS/MS analysis; format: ADME, organism-based
In short: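 Brain protein binding ratio determined for brain exposure study in mice given 30 mg/kg i.p., sampled at 1 h.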

[19] = target: T1, Sodium channel protein type 5 subunit alpha (Homo sapiens, UniProt Q14524); assay: Activation of human Nav1.5 expressed in T-Rex-CHO cells assessed as change in peak current at 1 uM by Q-patch assay relative to control; format: cell-based
T1 sequence (Q14524 whole entry): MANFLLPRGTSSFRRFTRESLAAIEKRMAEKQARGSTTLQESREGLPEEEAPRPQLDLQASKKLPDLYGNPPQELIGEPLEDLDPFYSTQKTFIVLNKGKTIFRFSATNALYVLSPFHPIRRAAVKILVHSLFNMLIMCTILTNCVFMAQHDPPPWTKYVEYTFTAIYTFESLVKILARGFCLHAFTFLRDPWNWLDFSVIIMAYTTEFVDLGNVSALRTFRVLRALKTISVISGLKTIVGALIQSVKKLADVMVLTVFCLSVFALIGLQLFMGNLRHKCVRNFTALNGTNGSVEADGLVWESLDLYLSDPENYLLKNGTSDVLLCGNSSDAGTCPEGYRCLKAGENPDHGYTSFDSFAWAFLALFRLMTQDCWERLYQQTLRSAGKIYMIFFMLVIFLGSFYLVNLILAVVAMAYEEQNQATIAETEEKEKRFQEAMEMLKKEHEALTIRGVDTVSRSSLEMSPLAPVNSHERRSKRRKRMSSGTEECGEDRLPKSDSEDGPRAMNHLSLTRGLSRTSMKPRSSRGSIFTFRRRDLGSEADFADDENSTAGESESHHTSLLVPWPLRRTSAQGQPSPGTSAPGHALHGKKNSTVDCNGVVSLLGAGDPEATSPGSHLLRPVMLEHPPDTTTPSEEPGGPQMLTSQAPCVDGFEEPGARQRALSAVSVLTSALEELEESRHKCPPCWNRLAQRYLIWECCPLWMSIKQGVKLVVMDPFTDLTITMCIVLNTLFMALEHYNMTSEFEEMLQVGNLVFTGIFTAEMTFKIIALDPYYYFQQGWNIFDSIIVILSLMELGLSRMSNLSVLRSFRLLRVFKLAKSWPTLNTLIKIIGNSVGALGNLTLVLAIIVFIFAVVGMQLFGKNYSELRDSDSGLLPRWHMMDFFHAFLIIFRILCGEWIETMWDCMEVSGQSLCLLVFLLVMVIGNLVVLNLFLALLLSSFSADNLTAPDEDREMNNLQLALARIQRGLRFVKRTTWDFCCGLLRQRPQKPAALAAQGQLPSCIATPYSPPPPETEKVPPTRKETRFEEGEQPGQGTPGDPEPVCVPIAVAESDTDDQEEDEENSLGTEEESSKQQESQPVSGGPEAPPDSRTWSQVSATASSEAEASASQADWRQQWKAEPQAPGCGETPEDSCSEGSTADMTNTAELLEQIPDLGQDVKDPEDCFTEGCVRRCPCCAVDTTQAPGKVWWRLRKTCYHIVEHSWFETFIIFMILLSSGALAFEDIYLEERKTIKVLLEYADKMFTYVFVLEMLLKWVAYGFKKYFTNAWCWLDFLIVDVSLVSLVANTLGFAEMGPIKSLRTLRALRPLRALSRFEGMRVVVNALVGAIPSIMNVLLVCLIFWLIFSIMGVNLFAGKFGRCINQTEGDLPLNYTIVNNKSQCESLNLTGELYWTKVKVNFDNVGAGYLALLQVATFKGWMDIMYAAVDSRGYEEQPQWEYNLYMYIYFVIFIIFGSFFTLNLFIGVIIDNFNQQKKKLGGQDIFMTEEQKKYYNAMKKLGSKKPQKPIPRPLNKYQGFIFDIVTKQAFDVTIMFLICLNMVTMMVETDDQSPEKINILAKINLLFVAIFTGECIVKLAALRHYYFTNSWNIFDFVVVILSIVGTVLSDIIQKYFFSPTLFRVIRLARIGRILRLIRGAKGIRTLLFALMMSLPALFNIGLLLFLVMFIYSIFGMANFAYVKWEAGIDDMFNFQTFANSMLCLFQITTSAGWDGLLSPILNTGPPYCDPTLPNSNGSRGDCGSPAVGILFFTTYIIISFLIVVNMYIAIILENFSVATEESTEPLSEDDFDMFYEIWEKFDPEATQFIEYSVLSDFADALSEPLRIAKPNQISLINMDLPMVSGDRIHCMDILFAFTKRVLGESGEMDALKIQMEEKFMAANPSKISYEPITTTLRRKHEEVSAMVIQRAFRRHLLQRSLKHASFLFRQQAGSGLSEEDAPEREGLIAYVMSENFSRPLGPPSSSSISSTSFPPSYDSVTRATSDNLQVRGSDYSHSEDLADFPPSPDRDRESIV

[20] = target: Sodium channel protein type 1 subunit alpha (Homo sapiens) (UniProt P35498); assay: Activation of human Nav1.1 expressed in T-Rex-CHO cells assessed as change in decay time constant of channel currents at 0.1 uM by Q-patch assay relative to control; format: cell-based; in short: as §2
[21] = target: T1, Sodium channel protein type 5 subunit alpha; assay: Activation of human Nav1.5 expressed in T-Rex-CHO cells assessed as change in decay time constant of channel currents at 1 uM at holding potential of -120 mV by automated patch-clamp electrophysiology assay relative to control; format: cell-based
[22] = target: Sodium channel protein type 8 subunit alpha (Homo sapiens) (UniProt Q9UQD0); assay: Activation of human Nav1.6 expressed in T-Rex-CHO cells assessed as change in decay time constant of channel currents at 1 uM at holding potential of -120 mV by automated patch-clamp electrophysiology assay relative to control; format: cell-based
[23] = target: Sodium channel protein type 1 subunit alpha (Homo sapiens) (UniProt P35498); assay: Activation of human Nav1.1 expressed in T-Rex-CHO cells assessed as change in decay time constant of channel currents at 0.3 uM by Q-patch assay relative to control; format: cell-based; in short: as §2

Row | SMILES | Activity [1] [%] | Activity [2] [%] | Activity [7] [%] | also measured
1 | CCN(CC)c1ncnc(-c2ccc(Cl)cc2)c1C(=O)Nc1ccc(C(C)C)nc1 | 74 | 96 | – | –
2 | CC(C)c1ccc(NC(=O)c2c(-c3cc(F)ccc3F)ccnc2N2CC[C@H](F)C2)cn1 | – | – | 492 | Drug uptake(free) [3]: 13 nM; Activity [4]: 255%; Activity [5]: 106%; concentration at 1 h [6]: 968 ng/mL; Activity [8]: 1900%; Kp at 1 h [9]: 0.2; Activity [10]: 100%; concentration at 1 h [11]: 193 ng/g; Activity [12]: 144%; Activity [13]: 176%; Activity [14]: 129%; Activity [15]: 94%; Activity [16]: 826%; efflux ratio at 1 h, 1 µM [17]: 1; fraction unbound at 1 h [18]: 0.029; Activity [19]: 94%; Activity [20]: 1200%; Activity [21]: 108%; Activity [22]: 102%
3 | CC(C)c1ccc(NC(=O)c2c(-c3ccc(Cl)cc3)cccc2N2CCOCC2)cn1 | 110 | 99 | – | –
4 | CC(C)c1ccc(NC(=O)c2c(-c3ccc(F)cc3)ncnc2N2CC[C@H](F)C2)cn1 | – | 197 | 93 | –
5 | CC(C)c1ccc(NC(=O)c2c(-c3ccn(C)n3)ncnc2N2CC[C@H](F)C2)cn1 | – | 87 | 80 | –
6 | CC(C)c1ccc(NC(=O)c2c(-c3ccc(Cl)cc3)cncc2N2CCOCC2)cn1 | 699 | 313 | – | –
7 | CC(C)c1ccc(NC(=O)c2c(-c3ccc(Cl)cc3)ncnc2N2CC[C@@H](F)C2)cn1 | 162 | 145 | – | –
8 | CC(C)c1ccc(NC(=O)c2c(-c3cccc(F)c3)ncnc2N2CC[C@H](F)C2)cn1 | – | 271 | 111 | –
9 | CC(C)c1ccc(NC(=O)c2c(-c3ccccc3F)ncnc2N2CC[C@H](F)C2)cn1 | – | 391 | 135 | Activity [8]: 1400%; Activity [23]: 711%
10 | CC(C)c1ccc(NC(=O)c2c(-c3ccc(Cl)cc3)ncnc2N2CCCCC2)cn1 | 105 | 110 | – | –
11 | CC(C)c1ccc(NC(=O)c2c(-c3ccccc3)ncnc2N2CC[C@H](F)C2)cn1 | – | 302 | 102 | Activity [8]: 332%; Activity [23]: 255%
12 | CC(C)c1ccc(NC(=O)c2c(N3CCOCC3)ccnc2-c2ccc(Cl)cc2)cn1 | 107 | 97 | – | –
